# Results from ChEMBL document CHEMBL1137348, “Determination of the binding mode of thienopyrimidinedione antagonists to the human gonadotropin releasing hormone receptor using structure-activity relationships, site-directed mutagenesis, and homology modeling” (J Med Chem, 2006).
# Assays:
# [1] = target: Gonadotropin-releasing hormone receptor (Homo sapiens, UniProt P30968, M24I); test: Displacement of [His5, D-Tyr6]GnRH from GnRHR M24I mutant expressed in COS7 cells; type: cell-based, COS-7
# How it was run: (§1)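 Human GnRH-R mutants (all in F272(6.40)L background) electroporated into COS-7 cells. Membranes taken 36-48 h later and lysed by nitrogen cavitation. Shaken 2 h at room temperature, then filtered and scintillation counted.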
# [2] = target: Gonadotropin-releasing hormone receptor (Homo sapiens, UniProt P30968, N27A); test: Displacement of [His5, D-Tyr6]GnRH from GnRHR N27A mutant expressed in COS7 cells; type: cell-based, COS-7; how it was run: as §1
# Gonadotropin-releasing hormone receptor (Homo sapiens, UniProt P30968, N27A), sequence (P30968 whole entry N27A): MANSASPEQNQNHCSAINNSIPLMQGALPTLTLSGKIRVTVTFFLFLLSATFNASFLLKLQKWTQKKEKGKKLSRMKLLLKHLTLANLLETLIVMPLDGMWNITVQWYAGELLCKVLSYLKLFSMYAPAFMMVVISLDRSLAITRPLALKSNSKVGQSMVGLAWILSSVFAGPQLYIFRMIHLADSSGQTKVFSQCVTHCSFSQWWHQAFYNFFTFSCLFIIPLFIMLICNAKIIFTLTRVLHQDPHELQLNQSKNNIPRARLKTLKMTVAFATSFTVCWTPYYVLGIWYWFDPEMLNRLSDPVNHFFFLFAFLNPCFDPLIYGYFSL
# [3] = target: Gonadotropin-releasing hormone receptor (Homo sapiens, UniProt P30968, Q208E); test: Displacement of [His5, D-Tyr6]GnRH from GnRHR Q208E mutant expressed in COS7 cells; type: cell-based, COS-7; how it was run: as §1
# Gonadotropin-releasing hormone receptor (Homo sapiens, UniProt P30968, Q208E), sequence (P30968 whole entry Q208E): as the sequence (P30968 whole entry N27A) above, with A27N, Q208E counted along it
# [4] = target: Gonadotropin-releasing hormone receptor (Homo sapiens, UniProt P30968, Y284L); test: Displacement of [His5, D-Tyr6]GnRH from GnRHR Y284L mutant expressed in COS7 cells; type: cell-based, COS-7; how it was run: as §1
# Gonadotropin-releasing hormone receptor (Homo sapiens, UniProt P30968, Y284L), sequence (P30968 whole entry Y284L): as the sequence (P30968 whole entry N27A) above, with A27N, Y284L counted along it
# [5] = target: Gonadotropin-releasing hormone receptor (Homo sapiens, UniProt P30968, L300A); test: Displacement of [His5, D-Tyr6]GnRH from GnRHR L300A mutant expressed in COS7 cells; type: cell-based, COS-7; how it was run: as §1
# Gonadotropin-releasing hormone receptor (Homo sapiens, UniProt P30968, L300A), sequence (P30968 whole entry L300A): as the sequence (P30968 whole entry N27A) above, with A27N, L300A counted along it
# [6] = target: Gonadotropin-releasing hormone receptor (Homo sapiens, UniProt P30968, D302A); test: Displacement of [His5, D-Tyr6]GnRH from GnRHR D302A mutant expressed in COS7 cells; type: cell-based, COS-7; how it was run: as §1
# Gonadotropin-releasing hormone receptor (Homo sapiens, UniProt P30968, D302A), sequence (P30968 whole entry D302A): as the sequence (P30968 whole entry N27A) above, with A27N, D302A counted along it
# [7] = target: Gonadotropin-releasing hormone receptor (Homo sapiens, UniProt P30968, D302N); test: Displacement of [His5, D-Tyr6]GnRH from GnRHR D302N mutant expressed in COS7 cells; type: cell-based, COS-7; how it was run: as §1
# Gonadotropin-releasing hormone receptor (Homo sapiens, UniProt P30968, D302N), sequence (P30968 whole entry D302N): as the sequence (P30968 whole entry N27A) above, with A27N, D302N counted along it
# [8] = target: Gonadotropin-releasing hormone receptor (Homo sapiens, UniProt P30968, H306A); test: Displacement of [His5, D-Tyr6]GnRH from GnRHR H306A mutant expressed in COS7 cells; type: cell-based, COS-7; how it was run: as §1
# Gonadotropin-releasing hormone receptor (Homo sapiens, UniProt P30968, H306A), sequence (P30968 whole entry H306A): as the sequence (P30968 whole entry N27A) above, with A27N, H306A counted along it
# [9] = target: Gonadotropin-releasing hormone receptor (Homo sapiens, UniProt P30968, H306E); test: Displacement of [His5, D-Tyr6]GnRH from GnRHR H306E mutant expressed in COS7 cells; type: cell-based, COS-7; how it was run: as §1
# Gonadotropin-releasing hormone receptor (Homo sapiens, UniProt P30968, H306E), sequence (P30968 whole entry H306E): as the sequence (P30968 whole entry N27A) above, with A27N, H306E counted along it
# [10] = target: Gonadotropin-releasing hormone receptor (Homo sapiens, UniProt P30968, F309L); test: Displacement of [His5, D-Tyr6]GnRH from GnRHR F309L mutant expressed in COS-7 cells; type: cell-based; how it was run: as §1
# Gonadotropin-releasing hormone receptor (Homo sapiens, UniProt P30968, F309L), sequence (P30968 whole entry F309L): as the sequence (P30968 whole entry N27A) above, with A27N, F309L counted along it
# [11] = target: Gonadotropin-releasing hormone receptor (Homo sapiens, UniProt P30968, F309Q); test: Displacement of [His5, D-Tyr6]GnRH from GnRHR F309Q mutant expressed in COS7 cells; type: cell-based, COS-7; how it was run: as §1
# Gonadotropin-releasing hormone receptor (Homo sapiens, UniProt P30968, F309Q), sequence (P30968 whole entry F309Q): as the sequence (P30968 whole entry N27A) above, with A27N, F309Q counted along it
# [12] = target: Gonadotropin-releasing hormone receptor (Homo sapiens, UniProt P30968, F313L); test: Displacement of [His5, D-Tyr6]GnRH from GnRHR F313L mutant expressed in COS7 cells; type: cell-based, COS-7; how it was run: as §1
# Gonadotropin-releasing hormone receptor (Homo sapiens, UniProt P30968, F313L), sequence (P30968 whole entry F313L): as the sequence (P30968 whole entry N27A) above, with A27N, F313L counted along it
# [13] = target: Gonadotropin-releasing hormone receptor (Homo sapiens, UniProt P30968, F272L); test: Displacement of [125I]-His5, D-Tyr6]GnRH from GnRHR F272L mutant expressed in COS7 cells; type: cell-based, COS-7; how it was run: as §1
# Gonadotropin-releasing hormone receptor (Homo sapiens, UniProt P30968, F272L), sequence (P30968 whole entry F272L): as the sequence (P30968 whole entry N27A) above, with A27N, F272L counted along it
# [14] = target: Gonadotropin-releasing hormone receptor (Homo sapiens, UniProt P30968, Y290L); test: Displacement of [His5, D-Tyr6]GnRH from GnRHR Y290L mutant expressed in COS7 cells; type: cell-based, COS-7; how it was run: as §1
# Gonadotropin-releasing hormone receptor (Homo sapiens, UniProt P30968, Y290L), sequence (P30968 whole entry Y290L): as the sequence (P30968 whole entry N27A) above, with A27N, Y290L counted along it
# Gonadotropin-releasing hormone receptor (Homo sapiens, UniProt P30968, M24I), sequence (P30968 whole entry M24I): as the sequence (P30968 whole entry N27A) above, with M24I, A27N counted along it
Structure (SMILES),IC50 [1] [nM],IC50 [2] [nM],IC50 [3] [nM],IC50 [4] [nM],IC50 [5] [nM],IC50 [6] [nM],IC50 [7] [nM],IC50 [8] [nM],IC50 [9] [nM],IC50 [10] [nM],IC50 [11] [nM],IC50 [12] [nM],IC50 [13] [nM],IC50 [14] [nM]
CN(CCc1ccccc1)Cc1c(-c2ccc([N+](=O)[O-])cc2)sc2c1c(=O)n(-c1ccccc1)c(=O)n2Cc1c(F)cccc1F,> 10000,1300,5000,> 10000,> 10000,1600,1900,3300,7100,> 10000,> 10000,> 10000,1100,1900
CN(Cc1ccccc1)Cc1c(-c2ccc([N+](=O)[O-])cc2)sc2c1c(=O)n(-c1ccccc1)c(=O)n2Cc1c(F)cccc1F,> 10000,1600,> 10000,> 10000,> 10000,1900,1400,3000,> 10000,> 10000,> 10000,> 10000,600,1100
CN(Cc1ccccc1)Cc1c(-c2ccc(NC(=O)c3ccccc3)cc2)sc2c1c(=O)n(-c1ccccc1)c(=O)n2Cc1c(F)cccc1F,380,26,31,1500,22,15,13,400,800,100,220,400,6,20
CN(Cc1ccccc1)Cc1c(-c2ccc(N)cc2)sc2c1c(=O)n(-c1ccccc1)c(=O)n2Cc1c(F)cccc1F,4000,370,1500,> 10000,1600,390,530,710,500,950,> 10000,> 10000,210,390
CC(=O)Nc1ccc(-c2sc3c(c2CN(C)Cc2ccccc2)c(=O)n(-c2ccccc2)c(=O)n3Cc2c(F)cccc2F)cc1,2300,31,230,4400,240,210,160,1700,1600,1100,2400,2000,29,52
CN(CCc1ccccn1)Cc1c(-c2ccc([N+](=O)[O-])cc2)sc2c1c(=O)n(-c1ccccc1)c(=O)n2Cc1c(F)cccc1F,> 10000,200,450,2000,110,58,40,240,400,2650,3600,4500,52,900
CN(Cc1ccccc1)Cc1c(-c2ccc(NC(=O)NCc3ccccc3)cc2)sc2c1c(=O)n(-c1ccccc1)c(=O)n2Cc1c(F)cccc1F,390,30,70,6000,190,1100,500,600,4000,900,1200,1400,20,70
CN(Cc1ccccc1)Cc1c(-c2ccc(NC3=NCCN3)cc2)sc2c1c(=O)n(-c1ccccc1)c(=O)n2Cc1c(F)cccc1F,> 10000,480,1400,5000,1020,3300,2100,4400,800,1800,5200,> 10000,240,350
